For 1 molecule, GI50 results are on record in ChEMBL document CHEMBL3596157, “Heteroaromatic analogs of the resveratrol analog DMU-212 as potent anti-cancer agents” (2015).

By GI50 is commonly meant the concentration giving 50% growth inhibition.

Common to all, as to assay type: functional
Test [1] is described as follows: Growth inhibition of human RPMI8226 cells after 48 hrs by SRB assay. The settings on record: RPMI-8226, 48 h. The method, boiled down:
(§1)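 NCI-60 panel screen. Cells exposed for 48 h to five concentrations (10−4, 10−5, 10−6, 10−7 and 10−8 M). Sulforhodamine B optical density is read just before compound addition (time zero) and after 48 h, for both treated and vehicle-control wells. Percent growth is calculated against control. GI50 is the concentration giving a 50% reduction in net cell growth relative to cell numbers on day 0.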
On the technique in general: In SRB staining, fixed cells bind dye roughly in proportion to their protein.

In test [2] the test system is SR. Put plainly: Growth inhibition of human SR cells after 48 hrs by SRB assay. The method, boiled down:
(§2)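 NCI-60 panel cells; preliminary single-dose screen at 10−5 M, then five-dose testing at 10−4 to 10−8 M (tenfold steps) with 48 h exposure. SRB-stained optical density read before compound addition (time zero), after 48 h with compound, and with vehicle control. Percent growth is calculated against control. GI50 is the concentration giving 50% reduction in net growth relative to day-0 cell number.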

For test [3], the system named is HCT-116. Briefly: Growth inhibition of human HCT116 cells after 48 hrs by SRB assay. The note with it: HCT-116, 48 h. The method, boiled down: as §1
Test [4] has as its system KM12. Put plainly: Growth inhibition of human KM12 cells after 48 hrs by SRB assay. The note with it: KM12, 48 h. The method in brief: as §1
A short description of test [5]: Growth inhibition of human SF295 cells after 48 hrs by SRB assay. The settings on record: SF-295, 48 h. The method, boiled down: as §1
Test [6] concerns SNB-19. Put plainly: Growth inhibition of human SNB19 cells after 48 hrs by SRB assay. The note with it: SNB-19, 48 h. The method in brief: as §1
Test [7] concerns Malme-3M. Briefly: Growth inhibition of human MALME-3M cells after 48 hrs by SRB assay. The method in brief: as §1
Test [8] relates to M14. Briefly: Growth inhibition of human M14 cells after 48 hrs by SRB assay. The note with it: M14, 48 h. The method in brief:
as §1

Test [9] has as its system UACC-62. Put plainly: Growth inhibition of human UACC62 cells after 48 hrs by SRB assay. The note with it: UACC-62, 48 h. The method, boiled down: as §2
In test [10] the test system is OVCAR-3. Put plainly: Growth inhibition of human OVCAR3 cells after 48 hrs by SRB assay. The settings on record: OVCAR-3, 48 h. The method, boiled down:
as §1

Test [11] relates to OVCAR-4. Put plainly: Growth inhibition of human OVCAR4 cells after 48 hrs by SRB assay. The note with it: OVCAR-4, 48 h. The method in brief: as §1
Test [12] concerns A498. Briefly: Growth inhibition of human A498 cells after 48 hrs by SRB assay. The settings on record: A498, 48 h. The method in brief:
as §1

A short description of test [13]: Growth inhibition of human RXF393 cells after 48 hrs by SRB assay. The note with it: RXF 393, 48 h. The method, boiled down:
as §1

Test [14] relates to SN12C. Put plainly: Growth inhibition of human SN12C cells after 48 hrs by SRB assay. The method in brief:
as §1

Test [15] deals with UO-31. Briefly: Growth inhibition of human UO31 cells after 48 hrs by SRB assay. The settings on record: UO-31, 48 h. The method, boiled down: as §2
The subject of test [16] is PC-3. Briefly: Growth inhibition of human PC3 cells after 48 hrs by SRB assay. The settings on record: PC-3, 48 h. The method, boiled down:
as §1

Take `COc1cc(/C=C/c2cc3ccccc3o2)cc(OC)c1OC`: the GI50 in [1] was determined as 700 nM; in test [2] it was 94 nM; in [3], 522 nM; in test [4] it was 508 nM; in test [5], 356 nM; in [6] it was 584 nM. The 50% growth inhibitory concentration (GI50) in test [7] came to 413 nM; in [8], 479 nM; in test [9] it was 507 nM; in test [10], 429 nM; in test [11], 1150 nM; in test [12] it was 408 nM. The GI50 was determined as 329 nM in test [13], 4090 nM in [14], 1150 nM in [15] and 524 nM in test [16].
